High-throughput results: PubChem BioAssay, The Scripps Research Institute Molecular Screening Center
HTR1E agonist – activates the human 5-HT1E serotonin receptor. activation, % at 6 µM. P28566. 65,000 tested, 0.69% active. CHO 5-HT1E Ga15 NFAT-bla reporter, FRET; 0% DMSO wells, 100% control agonist wells;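 active means activation above a set limit, the screen-wide mean activation plus 3 SD, cut at about 8.5% in these data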;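 further: 100% = positive control agonist at 1 µM giving full maximal response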
HEK293 NFkB inh – lowers PMA/ionomycin-induced NF-kB signal in HEK293 cells; HEK-293 NF-kB luciferase reporter, luminescence; inhibition, % at 3 µM; 62,000 tested, 0.21% active;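 active means inhibition above the mean of all tested compounds plus 3 SD, cut at about 40% in these data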;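 further: 0% = stimulated DMSO wells and 100% = 10 µM reference inhibitor 5653914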
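System – HEK-293 cells with stable firefly luciferase reporter driven by four HIV NF-kB elements · Doses – one dose, 3 µM · Schedule – 1 h compound pre-incubation, 16 h PMA/ionomycin at 37 °C · Technique – luminescence from luciferase substrate reagent · Measure – percent inhibition normalized per plate to DMSO and reference-inhibitor controls · Replicates – tested once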
HTR1A agonist – activates the human 5-HT1a serotonin receptor. 65,000 tested, 0.56% active. P08908. CHO 5-HT1a Ga15 NFAT-bla reporter, FRET ratio; 0% basal, 100% maximal reference agonist. activation, % at 10 µM;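 active means activation above the screen-wide mean activation plus 3 SD, cut at about 19% in these data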;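 further: 0% = DMSO wells and 100% = 5-CT at EC100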
Target sequence (P08908 whole entry, looked up): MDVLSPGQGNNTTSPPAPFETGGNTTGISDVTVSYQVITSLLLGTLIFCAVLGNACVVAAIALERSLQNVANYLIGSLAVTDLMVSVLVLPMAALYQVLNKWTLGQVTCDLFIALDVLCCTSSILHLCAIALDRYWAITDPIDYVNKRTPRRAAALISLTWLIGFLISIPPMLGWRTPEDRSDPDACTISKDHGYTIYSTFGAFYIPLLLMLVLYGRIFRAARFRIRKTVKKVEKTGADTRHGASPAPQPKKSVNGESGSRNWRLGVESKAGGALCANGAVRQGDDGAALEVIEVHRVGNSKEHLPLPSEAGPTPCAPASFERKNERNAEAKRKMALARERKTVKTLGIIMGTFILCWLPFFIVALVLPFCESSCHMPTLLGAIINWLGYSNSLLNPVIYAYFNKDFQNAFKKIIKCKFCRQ
HTR1E antagonist – 5-HT1E (human) receptor antagonism; P28566; CHO 5-HT1E Ga15 NFAT-bla reporter, FRET, antagonist; inhibition, % at 6 µM; 65,000 tested, 0.99% active;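 active means inhibition above a set limit, the mean inhibition across every tested compound plus 3 SD, cut at about 29% in these data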;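 further: signal is the 460 over 535 nm emission ratio of beta-lactamase substrate; 0% = agonist plus DMSO wells and 100% = wells without agonist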
5-HT1A blocker – antagonists of human 5-HT1a serotonin receptor; CHO 5-HT1a Ga15 NFAT-bla reporter, antagonist mode; inhibition, % at 10 µM; 62,000 tested, 0.68% active; AID 612; P08908;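 active means inhibition above the mean of all tested compounds plus 3 SD, cut at about 43% in these data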;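 further: receptor stimulated by 5-CT agonist at 100 nM near EC80; beta-lactamase reporter measured by ratiometric fluorescence of a cleavable substrate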
* hit, by the source's call; . = no result shown. Sampled rows, rich in hits. Any-hit rate of the full collection: about 2.6%.

SMILES | HTR1E agonist | HEK293 NFkB inh | HTR1A agonist | HTR1E antagonist | 5-HT1A blocker
O=C(CCN1C(=O)COc2ccccc21)NCCN1CCOCC1 | -1 | 4 | -3 | 0 | 8
CC(=O)c1c(C)[nH]c(C(=O)OCc2nnc(-c3ccccc3)o2)c1C | 1 | 8 | -1 | 35* | 0
CC(C)=CCC(C)(C)CNC(=O)NC1CCCCC1 | -1 | . | -2 | 99* | .
COc1cc(CSc2nnnn2-c2ccc(C)cc2)cc(OC)c1OC | 0 | 44* | -1 | 12 | 22
CC(=O)c1sc(NC(=O)C2(F)C(F)(F)C(F)(F)C(F)(F)C(F)(F)C2(F)F)nc1C | 1 | 90* | 1 | 25 | 65*
Cc1cccc(NC(=O)CCc2ccc(C)o2)c1 | 0 | 8 | -3 | 2 | 5
COc1ccc(Cn2nnnc2C(c2ccc(N(C)C)cc2)N2CCC(C)CC2)cc1 (configuration not stated) | 1 | 20 | 3 | 10 | 44*
CCOC(=O)c1ccc(NC(=O)c2nccnc2C(=O)O)cc1 | -1 | 0 | 1 | -4 | 0
Cc1cccc(OCc2nnc(SCC(=O)Nc3cc(C)on3)n2C)c1 | -1 | 6 | 0 | 2 | 11
CCN1CCN(c2ncnc3c2oc2nc(C(C)C)c4c(c23)CCC4)CC1 | 2 | 3 | -1 | -6 | -19
CCCCN1c2cc(C)c(O)cc2C(C(=O)OCC)C1C (configuration not stated) | 0 | 19 | 2 | 4 | 5
CCOC(=O)N1CCC(n2c(SCC(=O)NCCC3=CCCCC3)nc3ccccc3c2=O)CC1 | -1 | 16 | 0 | 19 | 60*
COc1cc2c(cc1OC)-c1cc(Nc3ccc4c(c3)OCCO4)nc(=O)n1CC2 | 0 | 30 | -1 | 40* | 14
FC(F)(F)C(Oc1nc(NC2CCCCC2)nc(N2CCOCC2)n1)C(F)(F)F | 0 | 19 | 5 | -8 | 13
Cc1oc(C)c2c(=O)ccc3c(c12)OC(N)=C(C#N)C3c1ccc(F)cc1 (configuration not stated) | -1 | -3 | 1 | 4 | 17
COc1ccc(-c2nc(N3CCOCC3)nc3nn4c(C)c(CCC(=O)O)c(C)nc4c23)cc1 | 0 | 7 | -3 | -4 | -8
Cc1ccccc1OCc1nc(-c2ccc(NC(=O)c3ccco3)cc2)no1 | 0 | -25 | 3 | -13 | 0
Cc1nn(C)c(C)c1S(=O)(=O)N(CC(=O)NCc1cccs1)c1ccc(C(C)C)cc1 | 1 | 5 | 2 | -16 | 0
Nc1cc(C(=O)c2cccs2)ccc1Cl | 0 | 20 | -6 | 12 | 22
COCCCNC(=O)Cn1nnc(-c2ccccc2NC(=O)c2ccccc2F)n1 | 0 | 14 | 1 | 3 | 5
CCN(CC)c1ccc(-c2nn3c(-c4ccccc4OC)nnc3s2)cc1 | 1 | 58* | 1 | 67* | 70*
Cc1nc(N2CCN(Cc3nc4ccccc4[nH]3)CC2)c2oc3ccccc3c2n1 | 28* | 0 | 3 | 31* | 11
O=C(CSCc1cccc(Br)c1)N1CCOCC1 | 0 | -3 | -3 | -3 | -5
CCN1CCCC1CNC(=O)c1nn(-c2ccc(C)cc2)c(=O)c2c1c1ccccc1n2C (configuration not stated) | 37* | 10 | 0 | -7 | -11
O=c1cc(-c2ccccc2)[nH]c2ccccc12 | -1 | 30 | -1 | 53* | 33
SMILES | HTR1E agonist | HEK293 NFkB inh | HTR1A agonist | HTR1E antagonist | 5-HT1A blocker
Cc1cc(C)c(NC(=O)c2cc3c(nc4sccn43)s2)c(C)c1 | 0 | 4 | 0 | 29* | 23
Clc1cccc(-c2cc3nc4c(c(N5CCOCC5)n3n2)CCCC4)c1 | -1 | 6 | 1 | 17 | 17
O=c1c2ccccc2nc(SCc2nc(-c3ccccc3)no2)n1-c1ccc(F)cc1 | 0 | 20 | 20* | -2 | 13
CCCCS(=O)(=O)/C=C\C=C/S(=O)(=O)CCCC | -2 | 25 | -9 | 107* | 102*
Cc1c(-c2ccc(F)cc2)nc(N)c(C#N)c1-c1ccco1 | 0 | 14 | 4 | 29* | -22
Cc1cc(N2CCC(C(=O)NCC3CC3)CC2)nc(-c2ccccc2)n1 | 0 | 2 | -4 | -5 | 5
CCC(=O)Nc1c(C#N)c2nc3ccccc3nc2n1C1CCCCC1 | 3 | . | 10 | -5 | .
COc1ccc(CC(=O)Nc2cccc(-c3nnc(-c4ccccc4)o3)c2)cc1OC | 0 | 12 | 1 | 18 | 16
O=C(Nc1ccc(Cl)cc1)N1CCC(c2nc(-c3ccc(F)cc3)no2)CC1 | 0 | 20 | -2 | 22 | 47*
CCOc1ccc(NC(=O)N2CCN(c3nc4ccccc4s3)CC2)cc1 | 17* | 26 | -1 | 13 | -4
Cc1cc(C)n(-c2nc(NC(C)C)nc(NC(C)C)n2)n1 | -2 | 12 | -3 | 30* | 11
CCOc1ccccc1C1CC(=O)Nc2cc3c(cc21)OCCO3 (configuration not stated) | -1 | 28 | -4 | 64* | 44*
CC(C)C(c1nnnn1Cc1ccccc1)N(Cc1ccco1)Cc1cccs1 (configuration not stated) | -1 | 22 | -2 | 12 | 26
Cc1nn(C)cc1C1C2=C(CC(C)(C)CC2=O)OC2=C1C(=O)CC(C)(C)C2 | 1 | . | 3 | -8 | .
CCOc1ccc(NC(=O)c2cccc3c2C(=O)N(Cc2cccnc2)C3)cc1 | 0 | -2 | -1 | 21 | 4
Cc1ccc(C(=O)CC2(O)C(=O)N(Cc3ccccc3)c3ccccc32)o1 (configuration not stated) | 0 | 14 | -3 | -1 | 12
COc1ccc(OC)c(C2=Nn3c(nnc3-c3cc(OC)c(OC)c(OC)c3)SC2)c1 | 3 | 33 | 3 | 44* | 14
CC(C)Cc1nc2oc3c(NCc4cccnc4)ncnc3c2c2c1CCC2 | 2 | 4 | 0 | 35* | -2
COc1ccccc1N1CCN(C/C(O)=C(\C#N)c2nc(-c3ccccc3)cs2)CC1 | 10* | 10 | 1 | 3 | 10
CCCNC(=O)c1ccc2c(c1)ncn2-c1ccccc1OC | 1 | 17 | -3 | 1 | 17
COc1cc2c(cc1OC)-c1cc(OCc3cccnc3)nc(=O)n1CC2 | 0 | 21 | 1 | 24 | 0
CCOc1ccc(NC(=O)c2ccc3c(c2)N(Cc2ccc(F)cc2)C(=O)CS3=O)cc1 (configuration not stated) | 0 | 4 | 0 | -2 | 1
